Reference: ChEMBL document CHEMBL5104102, “Discovery of FtsZ inhibitors by virtual screening as antibacterial agents and study of the inhibition mechanism” (RSC Med Chem, 2022)
≈ marks a conversion by molar mass, not a printed value. Calls of active or inactive are those of the source. No cut-off for these calls is given here.

Columns and labels:
Staphylococcus aureus [1] = test: Antibacterial activity against Staphylococcus aureus 29213 assessed as inhibition of bacterial growth incubated for 18 hrs by CLSI protocol based two fold serial dilution method; assay type: functional
In short: (§1)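 S. aureus ATCC 29213 was grown in CAMHB and tested by CLSI-based broth microdilution. An overnight culture (37 °C, 250 rpm) was diluted tenfold, grown 2 h, and set to 5 × 10^6 CFU mL−1. Cells were added to two-fold serial compound dilutions (1% DMSO) and incubated 18 h at 37 °C. Read-out was A600, in duplicate. MIC was the lowest concentration with A600 < 0.1.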

Bacillus subtilis [2] = test: Antibacterial activity against Bacillus subtilis 168 assessed as inhibition of bacterial growth incubated for 18 hrs by CLSI protocol based two-fold serial dilution assay; assay type: functional
In short: as §1, with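 “B. subtilis 168 or E. coli” for “S. aureus”, “25922” for “29213”, “MHB” for “CAMHB”, “mL−1 by A600.” for “mL−1.”, “giving” for “with”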

Escherichia coli [3] = test: Antibacterial activity against Escherichia coli 25922 assessed as inhibition of bacterial growth incubated for 18 hrs by CLSI protocol based two fold serial dilution method; assay type: functional
In short: as §1, with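 “B. subtilis 168 or E. coli” for “S. aureus”, “25922” for “29213”, “MHB” for “CAMHB”, “mL−1 by A600.” for “mL−1.”, “giving” for “with”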

[4] = Ratio of MBC for bactericidal activity against methicillin-resistant Staphylococcus aureus BAA 41 to MIC for antibacterial activity against methicillin-resistant Staphylococcus aureus BAA 41; assay type: functional
In short: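 MBC: culture at 5 × 10^5 CFU mL−1 incubated overnight at 37 °C with shaking and compound or 1% DMSO, then diluted ≥10-fold and plated on TSA for 24 h at 37 °C. MBC is the lowest concentration giving ≥99.9% reduction of the initial count. MBC is divided by the broth-dilution MIC (A600 < 0.1 after 18 h).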

Escherichia coli [5] = test: Synergistic antibacterial activity against Escherichia coli 25922 assessed as inhibition of bacterial growth incubated for 18 hrs in presence of PMBN by checkerboard assay; assay type: functional
In short: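 E. coli ATCC 25922 was tested in MHB by the broth microdilution format with two-fold serial compound dilutions. Polymyxin B nonapeptide was added to each well at 20 μg mL−1 final before adding bacteria at 5 × 10^5 CFU mL−1. Growth was read by A600.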

Staphylococcus aureus [6] = test: Bactericidal activity against methicillin-resistant Staphylococcus aureus BAA 41 assessed as inhibition of bacterial growth at 8 ug/ml incubated for 24 hrs by time-kill assay; assay type: functional; settings: dose 8 µg/ml
In short: (§2)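 Time-kill: 3 mL culture at 5 × 10^5 CFU mL−1 exposed to compound at several concentrations or to 1% DMSO control at 37 °C with shaking at 250 rpm, over 24 h. 100 μL samples taken at intervals, diluted as needed, and spread on agar. Colonies counted after 24 h at 37 °C.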

Staphylococcus aureus [7] = test: Antibacterial activity against methicillin-resistant Staphylococcus aureus BAA 41 assessed as inhibition of bacterial growth incubated for 18 hrs by CLSI protocol based two fold serial dilution method; assay type: functional
In short: (§3)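 CAMHB culture grown overnight at 37 °C with shaking at 250 rpm, diluted 10-fold, and grown 2 h. Inoculum set to 5 × 10^6 CFU mL−1 by A600. Compounds in DMSO were serially diluted two-fold, with 1% DMSO per well. Read at A600 after 18 h at 37 °C. MIC is the lowest concentration giving A600 < 0.1. Run in duplicate.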

Staphylococcus aureus [8] = test: Antibacterial activity against methicillin-resistant Staphylococcus aureus BAA 44 assessed as inhibition of bacterial growth incubated for 18 hrs by CLSI protocol based two fold serial dilution method; assay type: functional; in short: as §3
[9] = biological target: T1, Cell division protein FtsZ (Staphylococcus aureus) (UniProt P0A031); test: Inhibition of Staphylococcus aureus FtsZ polymerization assessed as increase in GTPase activity at 5 to 20 ug/ml incubated for 40 mins in presence of GTP by malachite green phosphate assay; settings: dose 5-20 µg/ml, DDE = dose-dependent effect
T1 sequence (whole entry): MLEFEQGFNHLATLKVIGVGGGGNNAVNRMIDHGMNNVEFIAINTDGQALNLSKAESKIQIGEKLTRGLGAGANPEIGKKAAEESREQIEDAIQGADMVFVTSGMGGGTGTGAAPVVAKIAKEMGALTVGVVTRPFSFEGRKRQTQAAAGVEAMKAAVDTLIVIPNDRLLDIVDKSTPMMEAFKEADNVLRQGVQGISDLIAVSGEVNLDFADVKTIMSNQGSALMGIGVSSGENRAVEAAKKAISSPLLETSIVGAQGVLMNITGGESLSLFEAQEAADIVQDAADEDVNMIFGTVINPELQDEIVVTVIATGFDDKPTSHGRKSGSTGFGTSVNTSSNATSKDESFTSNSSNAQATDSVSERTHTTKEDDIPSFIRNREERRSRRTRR
In short: (§4)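 Purified S. aureus FtsZ (3 μM) was preincubated with serially diluted compound in 50 mM MOPS pH 6.5 for 30 min at room temperature; 1% DMSO served as control. MgCl2 (5 mM) and KCl (200 mM) were added, and the reaction was started with 250 μM GTP for 10 min at 37 °C. Malachite green reagent was then developed 30 min at 37 °C, and released phosphate was read at A600.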

[10] = biological target: T1, Cell division protein FtsZ (Staphylococcus aureus); test: Inhibition of Staphylococcus aureus FtsZ polymerization assessed as increase in GTPase activity at 1 ug/ml incubated for 40 mins in presence of GTP by malachite green phosphate assay; settings: dose 1.0 µg/ml; in short: as §4
Staphylococcus aureus [11] = test: Bactericidal activity against methicillin-resistant Staphylococcus aureus BAA 41 assessed as inhibition of bacterial growth at 2 ug/ml incubated for 24 hrs by time-kill assay; assay type: functional, organism-based; settings: dose 2.0 µg/ml; in short: as §2
Bacillus subtilis [12] = test: Antibacterial activity against Bacillus subtilis 168 assessed as cell length at 0.5 ug/ml incubated for 4 hrs by phase-contrast microscopy; assay type: functional; settings: dose 0.5 µg/ml
In short: (§5)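 B. subtilis 168 overnight culture was diluted tenfold into fresh medium and grown 2 h. It was then adjusted to A600 = 0.01, given compound, and incubated 4 h at 37 °C; 1% (v/v) DMSO was the control. Cells were harvested, resuspended in LB, mounted on 1.2% agarose pads and imaged by phase contrast. Lengths of 100 cells per condition were measured to give length distributions and averages.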

Staphylococcus aureus [13] = test: Bactericidal activity against methicillin-resistant Staphylococcus aureus BAA 41 assessed as inhibition of bacterial growth at 1 ug/ml incubated for 24 hrs by time-kill assay; assay type: functional, organism-based; settings: dose 1.0 µg/ml; in short: as §2
Staphylococcus aureus [14] = test: Antibacterial activity against methicillin-resistant Staphylococcus aureus BAA 1720 assessed as inhibition of bacterial growth incubated for 18 hrs by CLSI protocol based two fold serial dilution method; assay type: functional; in short: as §3
Staphylococcus aureus [15] = test: Antibacterial activity against methicillin-resistant Staphylococcus aureus ATCC 33591 assessed as inhibition of bacterial growth incubated for 18 hrs by CLSI protocol based two fold serial dilution method; assay type: functional; in short: as §3
Staphylococcus aureus [16] = test: Bactericidal activity against methicillin-resistant Staphylococcus aureus BAA 41 assessed as inhibition of bacterial growth at 4 ug/ml incubated for 24 hrs by time-kill assay; assay type: functional; settings: dose 4 µg/ml; in short: as §2
Staphylococcus aureus [17] = test: Synergistic antibacterial activity against methicillin-resistant Staphylococcus aureus BAA 41 assessed as inhibition of bacterial growth incubated for 18 hrs in presence of methicillin by checkerboard assay; assay type: functional
In short: (§6)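 Checkerboard: test compound serially diluted two-fold across the plate and methicillin serially diluted down it. Bacteria added at 5 × 10^5 CFU mL−1. Incubated at 37 °C for 16–24 h, then growth read at A600. Untreated-cell columns included. FICI calculated from the combination MICs.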

Staphylococcus aureus [18] = test: Antibacterial activity against methicillin-resistant Staphylococcus aureus ATCC 33592 assessed as inhibition of bacterial growth incubated for 18 hrs by CLSI protocol based two fold serial dilution method; assay type: functional; in short: as §3
Staphylococcus aureus [19] = test: Antibacterial activity against methicillin-resistant Staphylococcus aureus ATCC 43300 assessed as inhibition of bacterial growth incubated for 18 hrs by CLSI protocol based two fold serial dilution method; assay type: functional; in short: as §3
Staphylococcus aureus [20] = test: Synergistic antibacterial activity against methicillin-resistant Staphylococcus aureus BAA 41 assessed as FICI incubated for 18 hrs in presence of methicillin by checkerboard assay; assay type: functional; in short: as §6
Bacillus subtilis [21] = test: Antibacterial activity against Bacillus subtilis 168 assessed as cell elongation at 0.5 ug/ml incubated for 4 hrs by phase-contrast microscopy; assay type: functional; settings: dose 0.5 µg/ml; in short: as §5
[22] = biological target: T2, Cell division protein FtsZ (Bacillus subtilis (strain 168)) (UniProt P17865); test: Inhibition of GFP-tagged FtsZ in Bacillus subtilis 168 assessed as inhibition of z-ring formation at 0.125 ug/ml incubated for 4 hrs by FM 5-96 dye based super-resolution microscopy; settings: dose 0.125 µg/ml
T2 sequence (whole entry): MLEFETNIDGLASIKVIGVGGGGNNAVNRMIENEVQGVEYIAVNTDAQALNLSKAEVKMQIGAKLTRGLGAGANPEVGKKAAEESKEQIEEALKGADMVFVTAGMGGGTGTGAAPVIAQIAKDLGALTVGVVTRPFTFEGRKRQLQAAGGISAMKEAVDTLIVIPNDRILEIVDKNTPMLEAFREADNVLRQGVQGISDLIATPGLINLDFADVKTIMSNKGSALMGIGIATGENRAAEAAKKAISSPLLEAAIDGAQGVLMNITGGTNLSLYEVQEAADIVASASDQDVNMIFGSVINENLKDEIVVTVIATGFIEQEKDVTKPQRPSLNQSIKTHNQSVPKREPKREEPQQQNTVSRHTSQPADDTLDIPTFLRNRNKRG
In short: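 B. subtilis 168 carried an IPTG-inducible FtsZ-GFP plasmid and was grown overnight at 37 °C in LB with 30 μg mL−1 chloramphenicol. It was back-diluted to A600 = 0.01, induced with 40 μM IPTG, and treated with compound for 4 h at 37 °C with shaking. Cells were pelleted, resuspended in PBS and mounted on agarose pads. Membranes were stained with FM 5-96, and FtsZ-GFP localization was imaged by super-resolution microscopy (N-SIM).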

Staphylococcus aureus [23] = test: Bactericidal activity against methicillin-resistant Staphylococcus aureus BAA 41 assessed as inhibition of bacterial growth incubated for 24 hrs by time-kill assay; assay type: functional; in short: as §2

| SMILES | MIC (Staphylococcus aureus [1]) | MIC (Bacillus subtilis [2]) | MIC (Escherichia coli [3]) | MIC (Escherichia coli [5]) | MIC (Staphylococcus aureus [7]) | MIC (Staphylococcus aureus [8]) | MIC (Staphylococcus aureus [14]) | MIC (Staphylococcus aureus [15]) | MIC (Staphylococcus aureus [17]) | MIC (Staphylococcus aureus [18]) | MIC (Staphylococcus aureus [19]) | fractional inhibitory concentration index (FICI) (Staphylococcus aureus [20]) | other results |
| --- | --- | --- | --- | --- | --- | --- | --- | --- | --- | --- | --- | --- | --- |
| COCCOc1ccc2c(c1)ncn2-c1ccc2cccc(N3CCC(N)CC3)c2n1 | > 128 µg/mL | > 128 µg/mL | > 128 µg/mL |  |  |  |  |  |  |  |  |  |  |
| COc1ccc(-c2cc3c(C)nc(N)nc3n([C@H]3CC[C@H](OCCO)CC3)c2=O)cn1 [PF-04691502] | > 128 µg/mL | > 128 µg/mL | > 128 µg/mL |  |  |  |  |  |  |  |  |  |  |
| CC1(C)CC(=O)c2c(C(F)(F)F)nn(-c3ccc(C(N)=O)c(N[C@H]4CC[C@H](OC(=O)CN)CC4)c3)c2C1 [SNX 5422] | > 128 µg/mL | > 128 µg/mL | > 128 µg/mL |  |  |  |  |  |  |  |  |  |  |
| NC(=O)c1c(F)ccc(OCc2nc3cc(Cl)cnc3s2)c1F | 0.5 µg/mL (≈ 1.41 µM) | 0.5 µg/mL (≈ 1.41 µM) | > 128 µg/mL | 32 µg/mL | 0.5 µg/mL (≈ 1.41 µM) | 1 µg/mL (≈ 2.81 µM) | 1 µg/mL (≈ 2.81 µM) | 1 µg/mL (≈ 2.81 µM) | 0.5 µg/mL | 2 µg/mL (≈ 5.62 µM) | 1 µg/mL (≈ 2.81 µM) | 0.52 | Ratio [4]: 2; Activity (Staphylococcus aureus [6]): 0 log10CFU/ml; inhibition [9]: Dde; inhibition [10]: 105%; Activity (Staphylococcus aureus [11]): Active; Activity (Bacillus subtilis [12]): 135.8 um; Activity (Staphylococcus aureus [13]): Active; Activity (Staphylococcus aureus [16]): 0 log10CFU/ml; Activity (Bacillus subtilis [21]): 33%; inhibition [22]: Active; MBC (Staphylococcus aureus [23]): 2 µg/mL (≈ 5.62 µM) |
| CCc1cncnc1N1CCN(Cc2nc3cc(C(F)(F)F)ccc3[nH]2)CC1 | 128 µg/mL (≈ 328 µM) | 128 µg/mL (≈ 328 µM) | > 128 µg/mL | 64 µg/mL | 64 µg/mL (≈ 164 µM) | 64 µg/mL (≈ 164 µM) | 64 µg/mL (≈ 164 µM) | 64 µg/mL (≈ 164 µM) | 128 µg/mL | 64 µg/mL (≈ 164 µM) | 32 µg/mL (≈ 82 µM) | >1 |  |
